Structures are written as SMILES. Active and inactive are the calls of the source. The calls are words filed in the database; no cut-off is given here.

The test system of data set [1] is PC-12. Nature of the data set: Cytoprotective activity against H2O2-induced damage in rat PC12 cells assessed as increase in cell viability at 5 uM preincubated for 1 hr followed by H2O2 challenge measured after 24 hrs by MTT assay. Type of data set: functional, cell-based. The essentials: (§1)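 PC12 cells at 5×10^3/well, attached overnight. Pretreated with 5 µM compound for 1 h or 24 h, then 400 µM H2O2 for 24 h. MTT (5 mg/mL) for 4 h at 37 °C, formazan dissolved in DMSO, OD read at 490 nm. Viability given as % of untreated control.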
(In general: Tetrazolium assays rely on reduction of a dye to a coloured formazan, in cell work by metabolically active cells.)

The nature of data set [2]: Antioxidant activity assessed as DPPH radical scavenging activity at 20 mg/ml after 30 mins. Type of data set: functional. The essentials: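 Samples were 20 mg/mL solutions in ethanol, mixed with 0.15 mM ethanolic DPPH (80 µL sample plus 120 µL DPPH). Mixtures were incubated 30 min at 25 °C and absorbance read at 517 nm. Ethanol plus DPPH served as the control. % scavenging = [1-(Ai-Aj)/Ac]×100. Run in triplicate.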
(In general: Loss of DPPH colour is used to gauge radical scavenging.)

Data set [3] relates to PC-12. In words: Cytotoxicity against rat PC12 cells assessed as decrease in cell viability at 5 uM after 72 hrs by MTT assay. Type of data set: cell-based. As to conditions: pc-12, 72 h. An outline of the steps:
(§2)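 PC12 cells at 5×10^3/well, attached overnight. Exposed to 5 µM compound for 24 h or 72 h without H2O2. MTT 4 h at 37 °C, formazan dissolved in DMSO, OD 490 nm. Viability as % of untreated control.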

The subject of data set [4] is PC-12. In words: Cytoprotective activity against H2O2-induced damage in rat PC12 cells assessed as increase in cell viability at 5 uM preincubated for 24 hrs followed by H2O2 challenge measured after 24 hrs by MTT assay. Type of data set: functional, cell-based. The essentials: as §1
Data set [5] deals with PC-12. Nature of the data set: Cytotoxicity against rat PC12 cells assessed as decrease in cell viability at 5 uM after 24 hrs by MTT assay. Type of data set: cell-based. To be noted: pc-12, 24 h. The essentials: as §2
For data set [6], the target named is T1, Nuclear factor erythroid 2-related factor 2 (Rattus norvegicus) (UniProt O54968).
T1 sequence (whole entry): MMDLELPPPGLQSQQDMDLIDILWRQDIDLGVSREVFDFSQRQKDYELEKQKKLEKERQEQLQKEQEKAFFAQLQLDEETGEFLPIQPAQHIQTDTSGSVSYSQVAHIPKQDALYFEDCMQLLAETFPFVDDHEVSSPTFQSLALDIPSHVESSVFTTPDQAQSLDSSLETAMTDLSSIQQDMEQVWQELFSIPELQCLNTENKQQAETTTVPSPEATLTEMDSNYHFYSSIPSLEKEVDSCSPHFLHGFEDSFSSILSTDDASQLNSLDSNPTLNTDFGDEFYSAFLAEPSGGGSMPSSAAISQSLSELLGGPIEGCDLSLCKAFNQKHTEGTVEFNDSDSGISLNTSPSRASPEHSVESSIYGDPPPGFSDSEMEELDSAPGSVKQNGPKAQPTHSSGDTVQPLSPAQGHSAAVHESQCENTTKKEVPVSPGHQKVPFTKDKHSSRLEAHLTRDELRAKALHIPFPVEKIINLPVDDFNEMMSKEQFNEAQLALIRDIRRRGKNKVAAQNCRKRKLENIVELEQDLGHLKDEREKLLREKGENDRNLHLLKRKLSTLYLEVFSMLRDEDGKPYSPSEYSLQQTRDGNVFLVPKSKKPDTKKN
Nature of the data set: Induction of Nrf2 translocation in nucleus of rat PC12 cells assessed as upregulation of HO-1 protein expression at 5 uM after 24 hrs by Western blot method. (Immunoblotting shows a protein as a band on a membrane.)

For data set [7], the system named is PC-12. Nature of the data set: Cytoprotective activity against H2O2-induced damage in rat PC12 cells assessed as decrease in ROS accumulation at 5 uM preincubated for 1 to 24 hrs followed by H2O2 challenge measured after 3 hrs by DCFH-DA dye-based flow cytometric method. Type of data set: functional, cell-based. An outline of the steps:
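PC12 cells seeded at 3 × 10^5/mL and attached overnight. Pre-incubated 1 h or 24 h with 5 µM compound, then H2O2 for 3 h. Loaded with DCFH-DA at 37 °C for 30 min, detached enzymatically, washed in PBS, filtered and analysed by flow cytometry. Mean ± SD, n = 3.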

Data set [8] deals with PC-12. In words: Cytoprotective activity against H2O2-induced damage in rat PC12 cells assessed as increase in cell viability preincubated for 1 to 24 hrs followed by H2O2 challenge measured after 24 hrs by MTT assay. Type of data set: functional, cell-based. An outline of the steps:
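PC12 cells at 5×10^3/well, attached overnight. Pretreated 1 h or 24 h at 2.5, 5 or 7.5 µM, then 400 µM H2O2 for 24 h. MTT 4 h at 37 °C, DMSO solubilisation, OD 490 nm. Viability as % of control. Mean ± SD, n = 3, one-way ANOVA with Tukey test.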

In data set [9] the target is T1, Nuclear factor erythroid 2-related factor 2 (Rattus norvegicus). In words: Induction of Nrf2 translocation in nucleus of rat PC12 cells at 5 uM after 6 hrs by DAPI staining-based fluorescence microscopic method. Type of data set: cell-based. The essentials:
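PC12 cells on coverslips treated with 5 µM compound for 6 h. Fixed in 4% paraformaldehyde (20 min, 4 °C), permeabilised with 1% Triton X-100, blocked with 1% BSA. Anti-Nrf2 (1:300) overnight at 4 °C, then PE-labelled secondary (1:300) 1 h in the dark. DAPI counterstain, imaged by fluorescence microscopy.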

In data set [10] the test system is Rattus norvegicus. In words: Antiischemic stroke activity in Sprague-Dawley rat middle cerebral artery occlusion-induced ischemia-reperfusion injury model assessed as decrease in neurological score at 0.2 mg/kg, icv as nanoparticle measured after 72 hrs by Longa's method. Type of data set: functional, organism-based. An outline of the steps:
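Male Sprague-Dawley rats (250-280 g), n = 7 per group. Intracerebroventricular injection of nanoparticle formulation 0.2 mg/kg 2 h before MCAO. Vehicle was polymer:DMSO:distilled water (50 mg:1 mL:3 mL). Intraluminal thread (about 1.8 cm) via ECA, 2 h occlusion, then 72 h reperfusion. Neurological deficit scored at 72 h on Longa's 0–4 scale. Mean ± SD, n ≥ 6.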

In data set [11] the target is T1, Nuclear factor erythroid 2-related factor 2 (Rattus norvegicus). Nature of the data set: Induction of Nrf2 translocation in nucleus of rat PC12 cells assessed as upregulation of HO-1 protein expression after 24 hrs by Western blot method. Type of data set: cell-based. The essentials:
(§3)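 PC12 cells treated 24 h at 2.5, 5 or 10 µM; reference compounds at 10 µM. Lysed in ice-cold RIPA, run on 10% SDS-PAGE and transferred to PVDF. Probed with anti-HO-1 (1:300) and GAPDH (1:1000) overnight at 4 °C, then HRP anti-rabbit IgG 1 h. Mean ± SD, n = 3, one-way ANOVA with Tukey test.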

Data set [12] deals with PC-12. In words: Cytoprotective activity against H2O2-induced damage in rat PC12 cells assessed as decrease in MDA levels preincubated for 1 to 24 hrs followed by H2O2 challenge measured after 16 hrs. Type of data set: functional, cell-based. The essentials:
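PC12 cells in DMEM with 10% FBS at 37 °C, 5% CO2. Pre-incubated 1 h or 24 h with compound (2.5, 5, 7.5 µM; reference compounds 5 µM), then exposed to 700 µM H2O2 for 16 h. Supernatant taken after centrifugation at 1600 × g for 10 min at 4 °C, and MDA measured with a kit. Mean ± SD, n = 3, one-way ANOVA with Tukey test.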

The subject of data set [13] is Rattus norvegicus. In words: Antiischemic stroke activity in Sprague-Dawley rat middle cerebral artery occlusion-induced ischemia-reperfusion injury model assessed as decrease in infarct size at 0.2 mg/kg, icv as nanoparticle measured after 72 hrs by TTC staining-based assay. Type of data set: functional, organism-based. An outline of the steps:
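Male Sprague-Dawley rats (250-280 g), n = 7 per group. Nanoparticle-loaded drug (0.2 mg/kg) or isovolumetric saline or vehicle (polymer:DMSO:distilled water 50 mg:1 mL:3 mL) given by intracerebroventricular injection 2 h before MCAO. Filament occlusion for 2 h, then 72 h reperfusion. Brain slices stained with TTC at 37 °C for 30 min, photographed, and infarct area quantified by image analysis.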

Data set [14] concerns the target T1, Nuclear factor erythroid 2-related factor 2 (Rattus norvegicus). In words: Induction of Nrf2 translocation in nucleus of rat PC12 cells assessed as upregulation of HO-1 protein expression at 10 uM after 24 hrs by Western blot method. Type of data set: cell-based. An outline of the steps: as §3

Take `CCCN1C/C(=C\c2ccc(O)c(O)c2)C(=O)/C(=C/c2ccc(O)c(O)c2)C1`: the outcome in [1] and in [2] was Active.
`CN1C/C(=C\c2ccc(O)c(O)c2)C(=O)/C(=C/c2ccc(O)c(O)c2)C1`: the outcome in data set [1] and in data set [2] was Active.
Consider `O=C1C(=Cc2ccc(O)c(O)c2)CCC/C1=C\c1ccc(O)c(O)c1`, for which the result in [1] and in data set [2] was Active.
As for `O=C1/C(=C/c2ccc(O)c(O)c2)CNC/C1=C\c1ccc(O)c(O)c1`, the Activity entry is reported as “Toxic” in data set [3] and “Non-Toxic” in data set [5]. The result in [1], in data set [4] and in data set [2] was Active.
As for `O=C1/C(=C/c2ccc(O)c(O)c2)CN(C(=O)OCc2ccccc2)C/C1=C\c1ccc(O)c(O)c1`, the outcome in data set [1] and in data set [2] was Active.
`O=C1C(=Cc2ccc(O)c(O)c2)CC/C1=C\c1ccc(O)c(O)c1`: the Activity entry was “Toxic” in data set [3]; “Dose-dependent effect” in data set [8]; “Non-Toxic” in data set [5]; “Dose-dependent effect” in data set [11]; “Dose-dependent effect” in [12]. Also, the result in data set [6] was inactive. The result in data set [7], in [1], in data set [4], in data set [9], in data set [10] and in data set [2] was Active. Further, in data set [13], the result was Active.
`CC1=NN(c2ccccc2)C(=O)C1`: the result in data set [10] and in data set [13] was Active.
`O=C1/C(=C/c2ccc(O)c(O)c2)COC/C1=C\c1ccc(O)c(O)c1`: the Activity entry in [3] is given as “Toxic”; in [5], “Non-Toxic”. The result in [1], in data set [4] and in data set [2] was Active.
Take `O=C1/C(=C/c2ccc(O)c(O)c2)CN(C2CC2)C/C1=C\c1ccc(O)c(O)c1`: the outcome in data set [1] and in data set [2] was Active.
On to `O=C1/C(=C/c2ccc(O)c(O)c2)CN(CCc2ccccc2)C/C1=C\c1ccc(O)c(O)c1`, for which the outcome in [1] and in data set [2] was Active.
For the compound `CCOC(=O)N1C/C(=C\c2ccc(O)c(O)c2)C(=O)/C(=C/c2ccc(O)c(O)c2)C1`, the outcome in [1] and in data set [2] was Active.
Consider `O=C1/C(=C/c2ccc(O)c(O)c2)CN(Cc2ccccc2)C/C1=C\c1ccc(O)c(O)c1`, for which the outcome in data set [1] and in data set [2] was Active.
Take `CC(C)(C)c1cc(O)ccc1O`: the result in [9] and in data set [14] was Active.
In the case of `C[C@H](Cc1ccc(O)c(O)c1)[C@@H](C)Cc1ccc(O)c(O)c1`, the result in data set [1], in data set [9], in [2] and in [14] was Active.
For the compound `O=C1/C(=C/c2ccc(O)c(O)c2)CSC/C1=C\c1ccc(O)c(O)c1`, the outcome in [1] and in data set [2] was Active.

The values above are taken from ChEMBL document CHEMBL4251559, “Design, synthesis, and evaluation of NDGA analogues as potential anti-ischemic stroke agents” (Eur J Med Chem, 2018).
